Reference: ChEMBL document CHEMBL3784993, “Synthesis and anticancer activity of some 5-fluoro-2'-deoxyuridine phosphoramidates” (Bioorg Med Chem, 2016)

System: MCF7
Assay: Cytotoxicity against human MCF7cells after 72 hrs by SRB assay
Type: functional, cell-based
Conditions: MCF7, 72 h
COC(=O)[C@H](C)NP(=O)(OC[C@H]1O[C@@H](n2cc(F)c(=O)[nH]c2=O)C[C@@H]1OC(=O)OC(C)(C)C)Oc1ccccc1 (stereo partly drawn) showed an IC50 of 6.29 µM. Compound C=CCNP(=O)(OC[C@H]1O[C@@H](n2cc(F)c(=O)[nH]c2=O)C[C@@H]1OC(=O)OC(C)(C)C)Oc1ccc(Cl)cc1 (stereo partly drawn) has an IC50 of 12.8 µM. In the case of COC(=O)[C@H](C)NP(=O)(OC[C@H]1O[C@@H](n2cc(F)c(=O)[nH]c2=O)C[C@@H]1O)Oc1ccccc1 (stereo partly drawn), the IC50 is reported as 29.1 µM. C#CCNP(=O)(OC[C@H]1O[C@@H](n2cc(F)c(=O)[nH]c2=O)C[C@@H]1O)Oc1ccc(Cl)cc1 (stereo partly drawn) showed an IC50 of 12 µM. Compound CNP(=O)(OC[C@H]1O[C@@H](n2cc(F)c(=O)[nH]c2=O)C[C@@H]1OC(=O)OC(C)(C)C)Oc1ccc(Cl)cc1 (stereo partly drawn) has an IC50 of 8.18 µM. In the case of COC(=O)[C@H](C)NP(=O)(OC[C@H]1O[C@@H](n2cc(F)c(=O)[nH]c2=O)C[C@@H]1O)Oc1ccc(Cl)cc1 (stereo partly drawn), the IC50 is reported as 4.54 µM. Compound O=c1[nH]c(=O)n([C@H]2C[C@H](O)[C@@H](COP(=O)(NCC(F)(F)F)Oc3ccc(Cl)cc3)O2)cc1F (stereo partly drawn) has an IC50 of 1.82 µM.

System: 143B
Assay: Cytotoxicity against human thymidine kinase deficient 143B cells after 72 hrs by SRB assay
Type: functional, cell-based
Conditions: not given
In short: (§1)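 SRB protein-stain assay. Cells were seeded at about 10,000 per well and grown 24 h to a partial monolayer. They were then exposed for 72 h at 37 °C (5% CO2, 90% RH) to six concentrations: 0.1, 0.2, 1, 2, 10 and 20 µM. Final DMSO was ≤0.1%. Cells were TCA-fixed and stained with 0.4% SRB, and OD was read at 490 nm. Survival was expressed versus untreated cells. Cytarabine served as internal standard, with three experiments.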
In the case of C#CCNP(=O)(OC[C@H]1O[C@@H](n2cc(F)c(=O)[nH]c2=O)C[C@@H]1O)Oc1ccc(Cl)cc1 (stereo partly drawn), the IC50 is reported as 3.9 µM. In the case of CNP(=O)(OC[C@H]1O[C@@H](n2cc(F)c(=O)[nH]c2=O)C[C@@H]1OC(=O)OC(C)(C)C)Oc1ccc(Cl)cc1 (stereo partly drawn), the IC50 is reported as 13.1 µM. COC(=O)[C@H](C)NP(=O)(OC[C@H]1O[C@@H](n2cc(F)c(=O)[nH]c2=O)C[C@@H]1O)Oc1ccc(Cl)cc1 (stereo partly drawn) showed an IC50 of 8.67 µM. With O=c1[nH]c(=O)n([C@H]2C[C@H](O)[C@@H](COP(=O)(NCC(F)(F)F)Oc3ccc(Cl)cc3)O2)cc1F (stereo partly drawn) the IC50 was 2.51 µM.

System: KB
Assay: Cytotoxicity against human KB cells after 72 hrs by SRB assay
Type: functional, cell-based
Conditions: not given
In short: as §1
Work on COC(=O)[C@H](C)NP(=O)(OC[C@H]1O[C@@H](n2cc(F)c(=O)[nH]c2=O)C[C@@H]1OC(=O)OC(C)(C)C)Oc1ccccc1 (stereo partly drawn) yielded an IC50 of 8.34 µM. With C=CCNP(=O)(OC[C@H]1O[C@@H](n2cc(F)c(=O)[nH]c2=O)C[C@@H]1OC(=O)OC(C)(C)C)Oc1ccc(Cl)cc1 (stereo partly drawn) the IC50 was 16.5 µM. For COC(=O)[C@H](C)NP(=O)(OC[C@H]1O[C@@H](n2cc(F)c(=O)[nH]c2=O)C[C@@H]1O)Oc1ccccc1 (stereo partly drawn), the IC50 was 18 µM. C#CCNP(=O)(OC[C@H]1O[C@@H](n2cc(F)c(=O)[nH]c2=O)C[C@@H]1O)Oc1ccc(Cl)cc1 (stereo partly drawn) gave an IC50 of 25.3 µM. For CNP(=O)(OC[C@H]1O[C@@H](n2cc(F)c(=O)[nH]c2=O)C[C@@H]1OC(=O)OC(C)(C)C)Oc1ccc(Cl)cc1 (stereo partly drawn), the IC50 was 7.28 µM. COC(=O)[C@H](C)NP(=O)(OC[C@H]1O[C@@H](n2cc(F)c(=O)[nH]c2=O)C[C@@H]1O)Oc1ccc(Cl)cc1 (stereo partly drawn) gave an IC50 of 4.22 µM. O=c1[nH]c(=O)n([C@H]2C[C@H](O)[C@@H](COP(=O)(NCC(F)(F)F)Oc3ccc(Cl)cc3)O2)cc1F (stereo partly drawn) showed an IC50 of 1.93 µM.

System: not listed separately
Assay: Cytotoxicity against HDF cells after 72 hrs by SRB assay
Type: cell-based
Conditions: Homo sapiens
For COC(=O)[C@H](C)NP(=O)(OC[C@H]1O[C@@H](n2cc(F)c(=O)[nH]c2=O)C[C@@H]1OC(=O)OC(C)(C)C)Oc1ccccc1 (stereo partly drawn), the IC50 was 17.5 µM. With C=CCNP(=O)(OC[C@H]1O[C@@H](n2cc(F)c(=O)[nH]c2=O)C[C@@H]1OC(=O)OC(C)(C)C)Oc1ccc(Cl)cc1 (stereo partly drawn) the IC50 was 27.2 µM. For COC(=O)[C@H](C)NP(=O)(OC[C@H]1O[C@@H](n2cc(F)c(=O)[nH]c2=O)C[C@@H]1O)Oc1ccccc1 (stereo partly drawn), the IC50 was 43.1 µM. Compound C#CCNP(=O)(OC[C@H]1O[C@@H](n2cc(F)c(=O)[nH]c2=O)C[C@@H]1O)Oc1ccc(Cl)cc1 (stereo partly drawn) has an IC50 of 31 µM. Work on CNP(=O)(OC[C@H]1O[C@@H](n2cc(F)c(=O)[nH]c2=O)C[C@@H]1OC(=O)OC(C)(C)C)Oc1ccc(Cl)cc1 (stereo partly drawn) yielded an IC50 of 12.4 µM. COC(=O)[C@H](C)NP(=O)(OC[C@H]1O[C@@H](n2cc(F)c(=O)[nH]c2=O)C[C@@H]1O)Oc1ccc(Cl)cc1 (stereo partly drawn) showed an IC50 of 18.4 µM. Work on O=c1[nH]c(=O)n([C@H]2C[C@H](O)[C@@H](COP(=O)(NCC(F)(F)F)Oc3ccc(Cl)cc3)O2)cc1F (stereo partly drawn) yielded an IC50 of 4.19 µM.

System: HeLa
Assay: Cytotoxicity against human HeLa cells after 72 hrs by SRB assay
Type: functional, cell-based
Conditions: not given
In short: as §1
With COC(=O)[C@H](C)NP(=O)(OC[C@H]1O[C@@H](n2cc(F)c(=O)[nH]c2=O)C[C@@H]1OC(=O)OC(C)(C)C)Oc1ccccc1 (stereo partly drawn) the IC50 was 8.34 µM. Compound C=CCNP(=O)(OC[C@H]1O[C@@H](n2cc(F)c(=O)[nH]c2=O)C[C@@H]1OC(=O)OC(C)(C)C)Oc1ccc(Cl)cc1 (stereo partly drawn) has an IC50 of 19.1 µM. With COC(=O)[C@H](C)NP(=O)(OC[C@H]1O[C@@H](n2cc(F)c(=O)[nH]c2=O)C[C@@H]1O)Oc1ccccc1 (stereo partly drawn) the IC50 was 23.5 µM. For C#CCNP(=O)(OC[C@H]1O[C@@H](n2cc(F)c(=O)[nH]c2=O)C[C@@H]1O)Oc1ccc(Cl)cc1 (stereo partly drawn), the IC50 was 10.6 µM. For CNP(=O)(OC[C@H]1O[C@@H](n2cc(F)c(=O)[nH]c2=O)C[C@@H]1OC(=O)OC(C)(C)C)Oc1ccc(Cl)cc1 (stereo partly drawn), the IC50 was 7.27 µM. COC(=O)[C@H](C)NP(=O)(OC[C@H]1O[C@@H](n2cc(F)c(=O)[nH]c2=O)C[C@@H]1O)Oc1ccc(Cl)cc1 (stereo partly drawn) showed an IC50 of 4.11 µM. O=c1[nH]c(=O)n([C@H]2C[C@H](O)[C@@H](COP(=O)(NCC(F)(F)F)Oc3ccc(Cl)cc3)O2)cc1F (stereo partly drawn) showed an IC50 of 3.09 µM.

System: MCF7
Assay: Selectivity index, ratio of IC50 for HDF cells to IC50 for human MCF7 cells
Type: functional
Conditions: not given
In short: (§2)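 SI is calculated as the IC50 in normal human dermal fibroblasts (HDF) divided by the IC50 in the respective cancer line. Both values come from 72 h SRB assays. SD is from three independent experiments.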
With COC(=O)[C@H](C)NP(=O)(OC[C@H]1O[C@@H](n2cc(F)c(=O)[nH]c2=O)C[C@@H]1O)Oc1ccc(Cl)cc1 (stereo partly drawn) the “Ratio IC50” value was 4.06. With O=c1[nH]c(=O)n([C@H]2C[C@H](O)[C@@H](COP(=O)(NCC(F)(F)F)Oc3ccc(Cl)cc3)O2)cc1F (stereo partly drawn) the “Ratio IC50” value was 2.3.

System: HeLa
Assay: Selectivity index, ratio of IC50 for HDF cells to IC50 for human HeLa cells
Type: functional
Conditions: not given
In short: as §2
In the case of COC(=O)[C@H](C)NP(=O)(OC[C@H]1O[C@@H](n2cc(F)c(=O)[nH]c2=O)C[C@@H]1O)Oc1ccc(Cl)cc1 (stereo partly drawn), the “Ratio IC50” value is reported as 4.49. In the case of O=c1[nH]c(=O)n([C@H]2C[C@H](O)[C@@H](COP(=O)(NCC(F)(F)F)Oc3ccc(Cl)cc3)O2)cc1F (stereo partly drawn), the “Ratio IC50” value is reported as 1.36.

System: 143B
Assay: Cytotoxicity against human 143B cells after 72 hrs by SRB assay
Type: functional, cell-based
Conditions: not given
In short: as §1
Work on C#CCNP(=O)(OC[C@H]1O[C@@H](n2cc(F)c(=O)[nH]c2=O)C[C@@H]1O)Oc1ccc(Cl)cc1 (stereo partly drawn) yielded an IC50 of 3.61 µM. CNP(=O)(OC[C@H]1O[C@@H](n2cc(F)c(=O)[nH]c2=O)C[C@@H]1OC(=O)OC(C)(C)C)Oc1ccc(Cl)cc1 (stereo partly drawn) showed an IC50 of 6.72 µM. In the case of COC(=O)[C@H](C)NP(=O)(OC[C@H]1O[C@@H](n2cc(F)c(=O)[nH]c2=O)C[C@@H]1O)Oc1ccc(Cl)cc1 (stereo partly drawn), the IC50 is reported as 4.03 µM. O=c1[nH]c(=O)n([C@H]2C[C@H](O)[C@@H](COP(=O)(NCC(F)(F)F)Oc3ccc(Cl)cc3)O2)cc1F (stereo partly drawn) showed an IC50 of 1.8 µM.

System: not listed separately
Assay: Selectivity index, ratio of IC50 for HDF cells to IC50 for human KB cells
Type: functional
Conditions: not given
In short: as §2
For COC(=O)[C@H](C)NP(=O)(OC[C@H]1O[C@@H](n2cc(F)c(=O)[nH]c2=O)C[C@@H]1O)Oc1ccc(Cl)cc1 (stereo partly drawn), the “Ratio IC50” value was 4.37. In the case of O=c1[nH]c(=O)n([C@H]2C[C@H](O)[C@@H](COP(=O)(NCC(F)(F)F)Oc3ccc(Cl)cc3)O2)cc1F (stereo partly drawn), the “Ratio IC50” value is reported as 2.17.

System: HepG2
Assay: Cytotoxicity against human HepG2 cells after 72 hrs by SRB assay
Type: functional, cell-based
Conditions: HepG2, 72 h
In the case of COC(=O)[C@H](C)NP(=O)(OC[C@H]1O[C@@H](n2cc(F)c(=O)[nH]c2=O)C[C@@H]1OC(=O)OC(C)(C)C)Oc1ccccc1 (stereo partly drawn), the IC50 is reported as 9.28 µM. Compound C=CCNP(=O)(OC[C@H]1O[C@@H](n2cc(F)c(=O)[nH]c2=O)C[C@@H]1OC(=O)OC(C)(C)C)Oc1ccc(Cl)cc1 (stereo partly drawn) has an IC50 of 17 µM. COC(=O)[C@H](C)NP(=O)(OC[C@H]1O[C@@H](n2cc(F)c(=O)[nH]c2=O)C[C@@H]1O)Oc1ccccc1 (stereo partly drawn) showed an IC50 of 25.9 µM. In the case of C#CCNP(=O)(OC[C@H]1O[C@@H](n2cc(F)c(=O)[nH]c2=O)C[C@@H]1O)Oc1ccc(Cl)cc1 (stereo partly drawn), the IC50 is reported as 24.5 µM. With CNP(=O)(OC[C@H]1O[C@@H](n2cc(F)c(=O)[nH]c2=O)C[C@@H]1OC(=O)OC(C)(C)C)Oc1ccc(Cl)cc1 (stereo partly drawn) the IC50 was 6.55 µM. Work on COC(=O)[C@H](C)NP(=O)(OC[C@H]1O[C@@H](n2cc(F)c(=O)[nH]c2=O)C[C@@H]1O)Oc1ccc(Cl)cc1 (stereo partly drawn) yielded an IC50 of 6.65 µM. O=c1[nH]c(=O)n([C@H]2C[C@H](O)[C@@H](COP(=O)(NCC(F)(F)F)Oc3ccc(Cl)cc3)O2)cc1F (stereo partly drawn) showed an IC50 of 3.48 µM.

System: HepG2
Assay: Selectivity index, ratio of IC50 for HDF cells to IC50 for human HepG2 cells
Type: functional
Conditions: not given
In short: as §2
With COC(=O)[C@H](C)NP(=O)(OC[C@H]1O[C@@H](n2cc(F)c(=O)[nH]c2=O)C[C@@H]1O)Oc1ccc(Cl)cc1 (stereo partly drawn) the “Ratio IC50” value was 2.77. In the case of O=c1[nH]c(=O)n([C@H]2C[C@H](O)[C@@H](COP(=O)(NCC(F)(F)F)Oc3ccc(Cl)cc3)O2)cc1F (stereo partly drawn), the “Ratio IC50” value is reported as 1.2.

System: 143B
Assay: Selectivity index, ratio of IC50 for HDF cells to IC50 for human 143B cells
Type: functional
Conditions: not given
In short: as §2
With COC(=O)[C@H](C)NP(=O)(OC[C@H]1O[C@@H](n2cc(F)c(=O)[nH]c2=O)C[C@@H]1O)Oc1ccc(Cl)cc1 (stereo partly drawn) the “Ratio IC50” value was 4.58. In the case of O=c1[nH]c(=O)n([C@H]2C[C@H](O)[C@@H](COP(=O)(NCC(F)(F)F)Oc3ccc(Cl)cc3)O2)cc1F (stereo partly drawn), the “Ratio IC50” value is reported as 2.33.
